# Source: PubChem
# Shown are actives, neighbours in structure and some others; about 3% of the full set was active somewhere.
# ABHD5 PLIN5 PPI = blocks binding of human ABHD5 to perilipin-5; Split G. princeps luciferase complementation, luminescence, 4 h; inhibition, % at 4 µM; hit rate 0.78% among 360,000; AID 602281;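 active = inhibition above the mean inhibition across every tested compound plus 3 SD, cut at about 22% in these data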;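 note: 0% = DMSO only wells and the 100% control is not disclosed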
# MC4R barr agon = human MC4R agonism via beta-arrestin | P32245 | U2OS MC4R beta-arrestin complementation, luminescence; percent of melanotan II response, DMSO zero | activation, % at 8.9 µM | hit rate 0.98% among 360,000 | AID 540308;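 active = activation above a per-plate cutoff, the mean activation of sample wells on that plate plus 3 SD, cut at about 8% in these data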
# Target sequence (P32245 whole entry, looked up): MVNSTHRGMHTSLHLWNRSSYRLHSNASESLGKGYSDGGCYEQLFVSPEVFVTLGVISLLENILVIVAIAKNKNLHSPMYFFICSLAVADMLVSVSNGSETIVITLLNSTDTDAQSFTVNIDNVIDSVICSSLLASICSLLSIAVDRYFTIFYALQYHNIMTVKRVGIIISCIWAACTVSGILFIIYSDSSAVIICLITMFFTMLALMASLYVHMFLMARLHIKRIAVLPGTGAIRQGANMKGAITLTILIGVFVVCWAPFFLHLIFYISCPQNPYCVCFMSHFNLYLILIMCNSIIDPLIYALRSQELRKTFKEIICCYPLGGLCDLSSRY
# MC4R antag cAMP = blocks human MC4R cAMP signaling. P32245. inhibition, % at 6.5 µM. MC4R-expressing cells, MTII-stimulated cAMP, LANCE TR-FRET. hit rate 0.48% among 360,000. AID 540295;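 active = inhibition above its plate's cutoff, the mean of tested wells on that plate plus 3 SD, cut at about 29% in these data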;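 note: 0% = Melanotan II alone and 100% = Melanotan II plus saturating MCL0020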
#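 material = U2OS cells stably expressing human melanocortin 4 receptor (MC4R) | also added = Melanotan II challenge | dosing = single nominal compound dose of 6.5 µM | detection = TR-FRET with Eu-cAMP and labeled anti-cAMP, 671 nm | replication = singlicate | timing = compound 30 min, challenge 1 h, detection 1 h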
# PfG6PD inh = PfG6PD (Plasmodium falciparum) enzyme inhibition | hit rate 0.78% among 350,000 | PfGluPho enzyme, NADPH resazurin-diaphorase fluorescence | inhibition, % at 20 µM | AID 504690;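 active = inhibition reaching at least a set limit at 20 µM in the primary screen, cut at about 59% in these data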;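 note: 0% = DMSO wells with substrate and 100% = DMSO wells lacking glucose-6-phosphate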
# Beta2AR agonist = activates human beta-2 adrenergic receptor causing internalization; AID 504454; P07550; response, % (test concentration not listed); Am2.2-beta2AR cells, FAP receptor internalization, flow cytometry; hit rate 0.43% among 340,000;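 active = response above a set limit, near 3 SD of response in nonfluorescent compounds, cut at about 42% in these data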
# cAMP nonselect = nonselective cAMP signaling inhibitor, MC4R antagonist counter-screen; hit rate 26% among 1,600; parental U2OS, forskolin cAMP, LANCE TR-FRET; inhibition, % at 6.5 µM; AID 602193; shares compounds with MC4R antag cAMP;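 active = mean inhibition over triplicates above the low-control well mean plus 3 SD, set per campaign, cut at about 13% in these data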;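 note: signal is single emission at 671 nm which falls as cellular cAMP rises; 0% = forskolin-stimulated wells and 100% = buffer without forskolin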
# MC4R antag conf = human MC4R cAMP antagonism confirmation; shares compounds with MC4R antag cAMP; MC4R-expressing cells, MTII-stimulated cAMP, TR-FRET; inhibition, % at 6.5 µM; hit rate 27% among 1,600; in the data active = inhibition above about 29%;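 note: 0% = agonist stimulated wells alone and 100% = agonist stimulated wells plus saturating reference antagonist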
# The depositor's hits bear a star; · = not tested or not shown.
SMILES,ABHD5 PLIN5 PPI,MC4R barr agon,MC4R antag cAMP,PfG6PD inh,Beta2AR agonist,cAMP nonselect,MC4R antag conf
O=C(O)CCC(=O)N1N=C(c2ccc(Br)cc2)CC1c1cccs1 (configuration not stated),-4,-2,30*,-1,-2,4,6
O=C(c1c(F)cccc1F)N1CCC(n2nnc3cc(C(F)(F)F)ccc32)CC1,3,0,31*,-10,-6,-1,-2
O=C(C=Cc1ccc2c(c1)OCO2)c1ccccc1,18,0,3,8,10,·,·
O=C1C(=O)c2ccccc2C([O-])=C1[n+]1ccccc1,6,2,2,-16,-14,·,·
N#Cc1nccnc1S(=O)(=O)c1cccs1,·,·,·,7,19,·,·
CC(C)Cn1c(CN2CCN(c3ccccc3F)CC2)nc2c1c(=O)[nH]c(=O)n2C,1,1,29*,-4,1,0,8
CC(C)CN(C(=O)COC(=O)c1cnc(Cl)c(Cl)c1)c1c(N)n(Cc2ccccc2)c(=O)[nH]c1=O,-8,-3,47*,-13,-7,12,51*
COc1ccc(CCNC(=O)C2(C)CCC(=O)N2Cc2ccc(F)cc2Cl)cc1OC (configuration not stated),-9,-1,39*,1,3,1,6
C[C@@]12CCC3[C@@](CCC4[C@@]3(C)CCC[C@@]4(C)C(=O)N3CCCCC3)(CC1=O)C2 (some centres not stated),-4,0,0,-2,-7,·,·
COc1ccc(NC(=O)/C(Cl)=C(/Cl)S(=O)(=O)Cc2ccccc2)cn1,49*,-3,56*,12,37,34*,49*
O=C(CC1C(=O)NCCN1CC1CCCCC1)NCc1cccc(F)c1F (configuration not stated),6,3,30*,-1,3,0,-1
O=C(O)CCC(=O)N1N=C(c2ccco2)CC1c1cccs1 (configuration not stated),-1,-1,6,-8,2,·,·
Cc1ccccc1OCCC(=O)OCC(=O)Nc1cc(S(=O)(=O)N2CCOCC2)ccc1Cl,-3,1,35*,-13,3,2,3
CCOc1ccc(-c2n[nH]c(C)c2-c2ccccc2OC)c(O)c1,3,0,4,17,-11,·,·
CCCCCOC(=O)CSc1nnc(-c2cc(OC)c(OC)c(OC)c2)o1,-1,-2,-2,-1,5,·,·
O=C(CCNC(=O)c1ccc([N+](=O)[O-])cc1)Nc1ccc(F)c(F)c1F,-3,-1,32*,-6,-8,1,4
Cc1ccc(N=C(NO)c2cnccc2C(F)(F)F)c(C)c1,-1,1,30*,-14,-4,-1,-10
CC(=O)n1cc([C@H]2C=C(C(=O)Nc3ccccc3)O[C@@H](OCc3ccc(CO)cc3)C2)c2ccccc21,2,-1,31*,13,15,1,12
Cc1ccc(Sc2cnc(N)nc2C)cc1,0,4,37*,-11,-4,-2,-7
CCOc1ccc(C(=O)NCC(=O)OC2CCOC2=O)cc1OCC (configuration not stated),0,-1,32*,-8,1,16*,12
CC(C(=O)c1ccccc1)[n+]1cccc(C(N)=O)c1 (configuration not stated),-3,0,33*,-7,2,-5,-20
Cc1ccc(NC(=O)c2cncc(Br)c2)cc1S(=O)(=O)N(C)C,3,2,29*,4,-5,6,-3
O=C(Nc1cc(N2CCCCC2)ncn1)c1ccccc1,-2,-1,9,-2,-13,·,·
COc1cc(OC)cc(C(=O)Nc2nc3ccc(S(C)(=O)=O)cc3s2)c1,3,-3,34*,10,9,-2,-5
O=C(c1ccc([N+](=O)[O-])c(CS(=O)(=O)c2ccc(Cl)cc2)c1)N1CCCC1,3,0,-3,6,-6,·,·
SMILES,ABHD5 PLIN5 PPI,MC4R barr agon,MC4R antag cAMP,PfG6PD inh,Beta2AR agonist,cAMP nonselect,MC4R antag conf
COc1ccc(NC(=O)c2ccccc2NC(=O)CSc2ccc(Cl)cc2)cc1,4,0,-5,-13,-5,·,·
COc1cccc(C(c2c(N)n(C)c(=O)n(C)c2=O)C(C)[N+](=O)[O-])c1 (configuration not stated),4,0,33*,3,6,6,4
O=C(O)C12CC3CC(C1)CC(n1ncc(NCc4ccccc4)c(Cl)c1=O)(C3)C2,-8,2,32*,12,15,-1,-10
CCCCn1c(=O)c(CC(C)=O)nc2ccccc21,-5,-3,-1,-21,-8,·,·
Cc1ccc(NC(=O)CCCCCN2C(=O)[C@@H]3Cc4ccccc4CN3C2=O)c(Cl)c1,-11,0,-5,-4,-3,·,·
O=C(CSc1n[nH]c(-c2ccccc2O)n1)N1CCOCC1,11,5,30*,-22,-10,1,-5
C/C(=N\NC(N)=S)C1=CCC2C3CC[C@H]4CC(O)CC[C@]4(C)C3CC[C@]12C (some centres not stated),-14,0,-1,32,15,·,·
CC(C)OP(=O)(OC(C)C)/C(C=O)=N\Nc1ccc([N+](=O)[O-])cc1,8,-3,39*,11,18,9,8
O=C1OCCC1Sc1nc2ccccc2n1Cc1ccccc1 (configuration not stated),3,-2,30*,2,0,10,37*
O=C1N(Cc2cccc(Cl)c2)C[C@@H]2C[C@@H](c3cccc4cccnc34)N3CCC[C@@]123,3,0,34*,-10,9,-1,0
O=C(COC(=O)[C@H](Cc1c[nH]c2ccccc12)NC(=O)c1cccs1)NCc1ccccc1,0,-2,18,-1,1,·,·
CC(C)(C)c1ccc(/C=N/Nc2nncn2N)cc1,-32,-2,2,57,-13,·,·
CC(C)(C)OC(=O)N(CCc1ccccc1)Cc1ccccc1OCc1ccc(NC(=O)C2CCCC2)cc1,-6,0,-1,12,0,·,·
CCN(C(=O)COC(=O)c1ccc(S(=O)(=O)N2CCCc3ccccc32)cc1)C1CCS(=O)(=O)C1 (configuration not stated),0,-2,30*,-10,4,3,-5
COc1ccccc1N(C(=O)c1ccco1)C(C(=O)NC1CCCC1)c1ccc(N2CCOCC2)cc1 (configuration not stated),-2,4,-1,2,8,·,·
CC(=O)Oc1ccccc1C(=O)Nc1ccccc1,-6,1,-3,2,2,·,·
